Measured values as given in article PMC3656655 (European journal of pharmacology, 2012).
Entries after “also recorded” stand apart in the source; their conditions may differ. Like-named read-outs stand apart in the source and are kept apart here.

How the values were obtained:
[1] = test system: extracellular 5-HT in nucleus accumbens; experiment: In vivo microdialysis of nucleus accumbens, dialysate 5-HT; details: rat, i.v.; for Effect on extracellular 5-HT in nucleus accumbens: methcathinone 0.3 then 1.0 mg/kg, 4-TFMAP 1.0 then 3.0 mg/kg
How it was run: (§1)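 Male Sprague-Dawley rats (300–350 g) under pentobarbital anaesthesia (60 mg/kg i.p.) get a jugular catheter and a nucleus accumbens guide cannula (1.6 mm lateral, 1.6 mm anterior to bregma, 6.0 mm below dura). Next morning, dialysate is collected every 20 min and assayed for DA and 5-HT by HPLC-ECD. After three stable baselines, two i.v. doses in saline (1 mL/kg) are given 60 min apart, with sampling for 120 min. Data are % of mean baseline; n=6 saline, 7 per drug; two-way ANOVA with Bonferroni.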

[2] = test system: extracellular dopamine in nucleus accumbens; experiment: In vivo microdialysis of nucleus accumbens, dialysate dopamine; set-up: species or system rat; details: i.v.; for Effect on extracellular dopamine in nucleus accumbens: rat, methcathinone 0.3 then 1.0 mg/kg, 4-TFMAP 1.0 then 3.0 mg/kg
How it was run: as §1

hNET [3] = target: T1, hNET (Homo sapiens, UniProt P23975); details: read-out: NET [3H]NE uptake inhibition IC50, ref Cozzi et al., 1999; cited from earlier work
rDAT [4] = target: T2, rDAT (Rattus norvegicus, UniProt P23977); details: read-out: DAT [3H]DA uptake inhibition IC50, ref Cozzi et al., 1999; cited from earlier work
hSERT [5] = target: T3, hSERT (Homo sapiens, UniProt P31645); details: read-out: SERT [3H]5-HT uptake inhibition IC50, ref Cozzi et al., 1999; cited from earlier work
rDAT [6] = target: T2, rDAT; experiment: Drug-evoked [3H]MPP+ release via rDAT in rat striatal synaptosomes; assay type: biochemical
rSERT = rSERT (Rattus norvegicus, UniProt P31652); experiment: Drug-evoked [3H]5-HT release via rSERT in rat brain synaptosomes; assay type: biochemical; details: for Fold more potent than methcathinone as [3H]5-HT releasing agent: SERT release
rNET = rNET (Rattus norvegicus, UniProt Q63380); experiment: Drug-evoked [3H]MPP+ release via rNET in rat brain synaptosomes; assay type: biochemical
hSERT [7] = target: T3, hSERT; experiment: Inhibition of hSERT-mediated [3H]5-HT uptake into human platelets; assay type: cell-based
hNET [8] = target: T1, hNET; experiment: Inhibition of hNET-mediated [3H]NE uptake into C6-hNET cells; assay type: cell-based
hDAT = hDAT (Homo sapiens, UniProt Q01959); experiment: Inhibition of hDAT-mediated [3H]DA uptake into HEK293-hDAT cells; assay type: cell-based
[9] = test system: horizontal locomotor activity; details: cited from earlier work; for Locomotor effects in vivo compared to methcathinone: ref Foley and Cozzi, 2003
[10] = test system: horizontal locomotor activity; experiment: Horizontal locomotor activity during microdialysis; assay type: in vivo; details: rat, i.v.; methcathinone 0.3 then 1.0 mg/kg, 4-TFMAP 1.0 then 3.0 mg/kg
How it was run: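 Horizontal activity is recorded by a photobeam ring (2.54 cm spacing) in a 43 cm cubic arena, where rats stay overnight and during microdialysis. It is binned every 20 min, from 60 min before to 120 min after two sequential i.v. injections given 60 min apart (saline vehicle, 1 mL/kg). Data are normalized to % of three pre-injection bins and compared with saline controls (n=6; drugs n=7) by two-way ANOVA with Bonferroni.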

[11] = test system: extracellular dopamine in nucleus accumbens; details: ref Baumann et al., 2012; Kehr et al. (2011); cited from earlier work
[12] = test system: extracellular 5-HT in nucleus accumbens; details: ref Baumann et al., 2012; Kehr et al. (2011); cited from earlier work
human SERT = details: read-out: KM as SERT substrate, racemic, ref Cozzi and Foley, 2003; cited from earlier work
[13] = read-out: NET [3H]MPP+ release EC50, mean ±S.E.M.
[14] = SERT [3H]5-HT release EC50, rat brain synaptosomes, mean ±S.E.M.

T2 sequence (P23977 whole entry): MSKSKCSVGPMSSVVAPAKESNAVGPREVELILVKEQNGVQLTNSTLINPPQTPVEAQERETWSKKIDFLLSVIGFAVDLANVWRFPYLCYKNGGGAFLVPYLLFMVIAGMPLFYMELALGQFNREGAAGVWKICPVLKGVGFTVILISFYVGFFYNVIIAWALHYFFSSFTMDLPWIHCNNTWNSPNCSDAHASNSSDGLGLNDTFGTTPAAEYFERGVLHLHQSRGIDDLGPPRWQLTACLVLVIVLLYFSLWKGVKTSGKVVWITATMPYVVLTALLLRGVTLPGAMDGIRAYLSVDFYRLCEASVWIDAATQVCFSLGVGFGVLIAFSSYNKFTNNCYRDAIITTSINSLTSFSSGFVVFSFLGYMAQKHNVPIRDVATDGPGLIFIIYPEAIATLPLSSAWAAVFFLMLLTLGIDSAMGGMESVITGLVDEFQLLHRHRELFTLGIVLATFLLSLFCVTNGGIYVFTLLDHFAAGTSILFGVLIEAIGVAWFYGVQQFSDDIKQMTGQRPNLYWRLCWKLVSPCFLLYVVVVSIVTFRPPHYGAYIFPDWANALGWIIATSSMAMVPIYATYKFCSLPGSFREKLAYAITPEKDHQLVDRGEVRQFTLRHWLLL
T3 sequence (P31645 whole entry): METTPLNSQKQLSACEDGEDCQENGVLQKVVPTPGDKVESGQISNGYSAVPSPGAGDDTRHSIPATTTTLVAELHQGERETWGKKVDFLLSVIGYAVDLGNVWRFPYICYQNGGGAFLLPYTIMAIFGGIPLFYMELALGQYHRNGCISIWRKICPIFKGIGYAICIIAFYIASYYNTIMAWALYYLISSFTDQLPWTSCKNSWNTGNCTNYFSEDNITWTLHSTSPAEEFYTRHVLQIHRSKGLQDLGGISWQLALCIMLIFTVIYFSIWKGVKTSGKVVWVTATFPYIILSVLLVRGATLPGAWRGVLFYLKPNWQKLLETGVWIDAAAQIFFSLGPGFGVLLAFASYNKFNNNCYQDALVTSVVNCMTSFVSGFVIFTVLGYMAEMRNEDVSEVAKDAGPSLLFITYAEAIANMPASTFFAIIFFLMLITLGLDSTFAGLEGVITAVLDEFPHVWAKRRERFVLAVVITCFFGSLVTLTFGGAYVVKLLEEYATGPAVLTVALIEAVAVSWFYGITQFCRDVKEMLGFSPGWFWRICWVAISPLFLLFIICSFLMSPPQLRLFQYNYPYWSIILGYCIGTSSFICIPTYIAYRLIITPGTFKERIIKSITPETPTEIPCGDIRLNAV
T1 sequence (P23975 whole entry): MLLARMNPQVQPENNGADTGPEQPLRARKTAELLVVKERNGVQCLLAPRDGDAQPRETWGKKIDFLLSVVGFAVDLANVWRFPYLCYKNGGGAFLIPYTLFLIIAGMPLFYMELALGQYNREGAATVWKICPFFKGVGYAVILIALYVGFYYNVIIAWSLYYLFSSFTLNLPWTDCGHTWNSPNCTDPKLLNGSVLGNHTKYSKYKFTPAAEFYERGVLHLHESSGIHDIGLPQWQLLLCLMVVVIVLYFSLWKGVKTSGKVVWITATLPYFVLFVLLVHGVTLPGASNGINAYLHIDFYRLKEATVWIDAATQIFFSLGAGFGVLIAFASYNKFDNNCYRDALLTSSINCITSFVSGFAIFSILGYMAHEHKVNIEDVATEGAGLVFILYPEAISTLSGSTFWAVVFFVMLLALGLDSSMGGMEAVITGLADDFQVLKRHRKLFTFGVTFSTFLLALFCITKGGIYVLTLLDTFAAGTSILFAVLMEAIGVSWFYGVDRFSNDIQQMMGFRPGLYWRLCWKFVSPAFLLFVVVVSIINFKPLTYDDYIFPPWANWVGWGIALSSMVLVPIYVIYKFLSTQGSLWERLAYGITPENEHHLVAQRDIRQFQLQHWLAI
Sequence of rSERT (P31652 whole entry): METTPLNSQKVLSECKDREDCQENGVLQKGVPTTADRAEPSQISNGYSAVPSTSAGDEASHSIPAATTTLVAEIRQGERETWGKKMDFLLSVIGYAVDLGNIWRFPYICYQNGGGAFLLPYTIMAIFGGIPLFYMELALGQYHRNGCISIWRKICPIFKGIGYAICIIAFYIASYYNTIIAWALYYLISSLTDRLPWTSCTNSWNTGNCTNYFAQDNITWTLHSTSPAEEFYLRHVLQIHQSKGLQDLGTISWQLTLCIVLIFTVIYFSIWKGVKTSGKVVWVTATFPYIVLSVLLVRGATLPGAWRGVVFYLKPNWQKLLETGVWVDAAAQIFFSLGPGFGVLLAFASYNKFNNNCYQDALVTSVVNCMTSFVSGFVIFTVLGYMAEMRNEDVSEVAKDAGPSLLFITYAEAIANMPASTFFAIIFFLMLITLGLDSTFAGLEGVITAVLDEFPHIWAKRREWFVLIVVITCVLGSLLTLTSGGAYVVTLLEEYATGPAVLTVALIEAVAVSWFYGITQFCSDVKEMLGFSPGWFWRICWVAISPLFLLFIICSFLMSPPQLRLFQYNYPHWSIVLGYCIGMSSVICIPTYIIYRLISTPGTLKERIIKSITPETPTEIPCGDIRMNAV
Sequence of hDAT (Q01959 whole entry): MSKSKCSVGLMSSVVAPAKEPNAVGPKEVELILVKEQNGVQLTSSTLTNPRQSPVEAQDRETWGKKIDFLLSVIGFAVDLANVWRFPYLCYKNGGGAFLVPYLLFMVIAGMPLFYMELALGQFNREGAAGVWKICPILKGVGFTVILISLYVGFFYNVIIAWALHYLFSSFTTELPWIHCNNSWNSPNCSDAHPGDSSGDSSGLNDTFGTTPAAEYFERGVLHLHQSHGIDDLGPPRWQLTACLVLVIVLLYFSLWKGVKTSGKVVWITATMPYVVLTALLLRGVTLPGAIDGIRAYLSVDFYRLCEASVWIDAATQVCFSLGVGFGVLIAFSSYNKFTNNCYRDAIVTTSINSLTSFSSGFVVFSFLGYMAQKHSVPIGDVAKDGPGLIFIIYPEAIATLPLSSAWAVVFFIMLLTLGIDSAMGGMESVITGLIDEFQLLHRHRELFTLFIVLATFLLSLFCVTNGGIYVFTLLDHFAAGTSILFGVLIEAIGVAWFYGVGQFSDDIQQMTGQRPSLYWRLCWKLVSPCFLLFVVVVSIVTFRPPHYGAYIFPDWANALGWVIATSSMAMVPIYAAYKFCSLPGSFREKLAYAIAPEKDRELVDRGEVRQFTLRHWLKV
Sequence of rNET (Q63380 1-617): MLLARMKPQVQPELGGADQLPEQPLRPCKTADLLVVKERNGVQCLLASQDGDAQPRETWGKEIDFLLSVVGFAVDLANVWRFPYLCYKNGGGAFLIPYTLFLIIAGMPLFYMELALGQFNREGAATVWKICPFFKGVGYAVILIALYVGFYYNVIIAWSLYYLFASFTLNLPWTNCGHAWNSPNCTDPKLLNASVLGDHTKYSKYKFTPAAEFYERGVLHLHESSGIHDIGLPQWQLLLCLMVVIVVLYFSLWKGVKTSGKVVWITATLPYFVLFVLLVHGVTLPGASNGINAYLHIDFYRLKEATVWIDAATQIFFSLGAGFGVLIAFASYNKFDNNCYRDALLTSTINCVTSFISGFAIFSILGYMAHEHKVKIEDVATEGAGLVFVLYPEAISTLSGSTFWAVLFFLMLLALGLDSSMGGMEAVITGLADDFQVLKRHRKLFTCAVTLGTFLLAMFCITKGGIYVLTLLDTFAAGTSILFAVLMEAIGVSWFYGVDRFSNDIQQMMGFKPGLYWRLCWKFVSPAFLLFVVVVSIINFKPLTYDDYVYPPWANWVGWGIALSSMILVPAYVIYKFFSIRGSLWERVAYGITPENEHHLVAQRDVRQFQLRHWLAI

## CNC(C)C(=O)c1ccccc1 (centres unmarked) [Methcathinone, reference compound]
[1]
  Effect on extracellular 5-HT in nucleus accumbens: large dose-dependent increases
[2]; rat nucleus accumbens
  Potency as dopamine releasing agent relative to 5-HT releaser in vivo: about twice as potent
[2]
  Effect on extracellular dopamine in nucleus accumbens: large dose-dependent increases
hNET [3]
  IC50: 0.5 ± 0.1 µM
rDAT [4]
  IC50: 0.36 ± 0.06 µM
hSERT [5]
  IC50: 35 ± 5 µM
rDAT [6]; read-out: DAT [3H]MPP+ release EC50, rat striatal synaptosomes, mean ±S.E.M.
  EC50: 0.02 ± 0.001 µM
rSERT; read-out: SERT [3H]5-HT release EC50, rat brain synaptosomes, mean ±S.E.M.
  EC50: 4 ± 1 µM
rNET; [13]
  EC50: 0.02 ± 0.003 µM

## CNC(C)C(=O)c1cccc(C(F)(F)F)c1 (centres unmarked) [3-TFMAP, 2-(methylamino)-1-(3-trifluoromethylphenyl)propan-1-one]
hSERT [7]
  IC50: 11.3 ± 0.4 µM
rDAT [6]
  EC50: 0.61 ± 0.09 µM
hNET [8]
  IC50: 3 ± 0.8 µM
rSERT; [14]
  EC50: 0.38 ± 0.06 µM
rSERT
  Fold more potent than methcathinone as [3H]5-HT releasing agent: 10 fold
rNET; [13]
  EC50: 2.7 ± 0.8 µM
hDAT
  IC50: 136 ± 8 µM

## CNC(C)C(=O)c1ccc(Br)cc1 (centres unmarked) [4-bromomethcathinone]
[9]
  Locomotor effects in vivo compared to methcathinone: fewer locomotor effects

## CNC(C)C(=O)c1ccc(C(F)(F)F)cc1 (centres unmarked) [4-TFMAP, 2-(methylamino)-1-(4-trifluoromethylphenyl)propan-1-one]
[10]
  Effect on horizontal locomotor activity: no effect; also recorded: nor did it stimulate locomotor activity
[1]; nucleus accumbens
  Potency on dialysate 5-HT relative to methcathinone: approximately 1/3
[1]
  Effect on extracellular 5-HT in nucleus accumbens: increased extracellular 5-HT; also recorded: dose-related increase in 5-HT efflux
[2]
  Effect on extracellular dopamine in nucleus accumbens: no effect; also recorded: did not stimulate dopamine release
hSERT [7]
  IC50: 4.5 ± 0.6 µM
rDAT [6]
  EC50: 2.7 ± 0.3 µM
hNET [8]
  IC50: 3 ± 0.9 µM
rSERT; EC50 for [3H]5-HT release at rSERT, rat brain synaptosomes
  EC50: 0.186 µM
rSERT; [14]
  EC50: 0.19 ± 0.03 µM
rSERT
  Fold more potent than methcathinone as [3H]5-HT releasing agent: 10 fold
rNET; read-out: EC50 for [3H]MPP+ release at rNET
  EC50: 0.867 µM
rNET; [13]
  EC50: 0.9 ± 0.3 µM
hDAT
  IC50: 200 ± 50 µM

## CNC(C)C(=O)c1ccc(C)cc1 (centres unmarked) [mephedrone, 4-methylmethcathinone]
[11]
  Effect on DA release in nucleus accumbens: stimulated both 5-HT and DA release
[9]; 1 and 3 mg/kg, ref Baumann et al., 2012, Kehr et al. (2011)
  Effect on locomotor activity: dose-related locomotor stimulation
[12]
  Effect on 5-HT release in nucleus accumbens: stimulated both 5-HT and DA release

## CNC(C)C(=O)c1ccccc1C(F)(F)F (centres unmarked) [2-TFMAP, 2-(methylamino)-1-(2-tri-fluoromethylphenyl)propan-1-one]
hSERT [7]
  IC50: 239 ± 13 µM
rDAT [6]
  EC50: 8 ± 0.9 µM
hNET [8]
  IC50: 10 ± 3 µM
rSERT; [14]
  EC50: 8.4 ± 0.8 µM
rNET; [13]
  EC50: 2.2 ± 0.3 µM
hDAT
  IC50: 689 ± 160 µM

## [^3H]methcathinone
Human SERT
  Km: 0.244 µM

## CNC(C)C(=O)c1cccc(Br)c1 (centres unmarked) [3-bromomethcathinone]
[9]
  Locomotor effects in vivo compared to methcathinone: fewer locomotor effects
